Article PMC5167571 (Molecular pharmaceutics, 2015)
Starred links: 1 amine or outer side, 2 acyl side, 3 side chain; linkers in the order of their positions; H or OH if unused. Non-standard residues stand in square brackets, D forms with d. Residues, ends and D or L forms follow the SMILES beside them. *: point of attachment. DOTA = O=C(O)CN1CCN(CC(=O)O)CCN(CC(=O)*)CCN(CC(=O)O)CC1; Acryloyl(3-(3-pyridyl),E) = O=C(/C=C/c1cccnc1)*; X1 = O=C(Cc1ccc(N[*:1])cc1)[*:2]; Aad = N[C@@H](CCCC(=O)O)C(=O)O; NH(2-Me-phenyl) = Cc1ccccc1N*; PEG4 = NCCOCCOCCOCCOCCC(=O)O; Ac6c = NC1(C(=O)O)CCCCC1; CO = O=C([*:1])[*:2]

Columns and labels:
VLA-4 (integrin α4β1) = VLA-4 (integrin α4β1) (Mus musculus, UniProt P09055+Q00651); assay: Competitive binding assay with ^64Cu-NODAGA-PEG4-LLP2A in B16F10 melanoma cells; conditions: VLA-4, B16F10 cells; Ki of Ga conjugate vs Kd of Lu conjugate
Procedure, shortened: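 Both assays used B16F10 cells (10⁵/well, seeded 24 h earlier) in HBSS/0.1% BSA/1 mM Mn²⁺ on ice. […] Kd: ¹⁷⁷Lu conjugate (0.2–40 nM), 2 h, n = 3, with nonspecific binding from a 15 μg LLP2A-PEG₄ block. Cell-bound counts were normalized to BCA protein and fitted for Kd and Ki.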

[1] = Biodistribution of ^68Ga-DOTA-PEG4-LLP2A; assay type: in vivo, mouse; conditions: C57BL/6, mouse, iv, 5.55 MBq, total radioactivity
Procedure, shortened: (§1)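 Mice bearing s.c. right-shoulder B16F10 tumors (10⁶ cells in PBS) received the ⁶⁸Ga tracer i.v. (5.55 MBq, 277 ng), n = 4 per group. They were sacrificed at 1 h. A blocking group received tracer premixed with 100 μg LLP2A-PEG₄. Tissues and tumor were weighed and γ-counted, and decay-corrected %ID/g was calculated against a standard. Data are mean ± SD.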

[2] = system: B16F10 tumor-bearing C57BL/6 mice; assay: Biodistribution of ^68Ga-DOTA-PEG4-LLP2A; assay type: in vivo, mouse; conditions: 360-fold excess of LLP2A-PEG4 (100 μg), 1 h
Procedure, shortened: as §1

B16F10 cells = assay: Internalization assay; assay type: cell-based, mouse; conditions: 37 °C; for Internalized agent: 12 ng/well, n = 3
[3] = Biodistribution of ^177Lu-DOTA-PEG4-LLP2A; assay type: in vivo, mouse; conditions: C57BL/6, mouse, iv, 3.6 MBq, total radioactivity
Procedure, shortened: (§2)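 B16F10 cells (10⁶ in PBS) were implanted s.c. in the right shoulder of 6–8-week-old C57BL/6 mice. ¹⁷⁷Lu conjugate (3.6 MBq, 90 ng) was given i.v., n = 5 per group. Animals were killed at 4, 24, 48, 72 and 96 h. Blood, organs, muscle, bone and tumor were weighed and γ-counted. Values are decay-corrected %ID/g against an injected-dose standard, shown as tumor/blood and tumor/muscle ratios, mean ± SD.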

[4] = system: B16F10 tumor-bearing C57BL/6 mice; assay: Biodistribution of ^177Lu-DOTA-PEG4-LLP2A; assay type: in vivo, mouse; conditions: 4 h postinjection, i.v.
Procedure, shortened: as §2

Chain of VLA-4 (integrin α4β1) (Q00651 41-1039): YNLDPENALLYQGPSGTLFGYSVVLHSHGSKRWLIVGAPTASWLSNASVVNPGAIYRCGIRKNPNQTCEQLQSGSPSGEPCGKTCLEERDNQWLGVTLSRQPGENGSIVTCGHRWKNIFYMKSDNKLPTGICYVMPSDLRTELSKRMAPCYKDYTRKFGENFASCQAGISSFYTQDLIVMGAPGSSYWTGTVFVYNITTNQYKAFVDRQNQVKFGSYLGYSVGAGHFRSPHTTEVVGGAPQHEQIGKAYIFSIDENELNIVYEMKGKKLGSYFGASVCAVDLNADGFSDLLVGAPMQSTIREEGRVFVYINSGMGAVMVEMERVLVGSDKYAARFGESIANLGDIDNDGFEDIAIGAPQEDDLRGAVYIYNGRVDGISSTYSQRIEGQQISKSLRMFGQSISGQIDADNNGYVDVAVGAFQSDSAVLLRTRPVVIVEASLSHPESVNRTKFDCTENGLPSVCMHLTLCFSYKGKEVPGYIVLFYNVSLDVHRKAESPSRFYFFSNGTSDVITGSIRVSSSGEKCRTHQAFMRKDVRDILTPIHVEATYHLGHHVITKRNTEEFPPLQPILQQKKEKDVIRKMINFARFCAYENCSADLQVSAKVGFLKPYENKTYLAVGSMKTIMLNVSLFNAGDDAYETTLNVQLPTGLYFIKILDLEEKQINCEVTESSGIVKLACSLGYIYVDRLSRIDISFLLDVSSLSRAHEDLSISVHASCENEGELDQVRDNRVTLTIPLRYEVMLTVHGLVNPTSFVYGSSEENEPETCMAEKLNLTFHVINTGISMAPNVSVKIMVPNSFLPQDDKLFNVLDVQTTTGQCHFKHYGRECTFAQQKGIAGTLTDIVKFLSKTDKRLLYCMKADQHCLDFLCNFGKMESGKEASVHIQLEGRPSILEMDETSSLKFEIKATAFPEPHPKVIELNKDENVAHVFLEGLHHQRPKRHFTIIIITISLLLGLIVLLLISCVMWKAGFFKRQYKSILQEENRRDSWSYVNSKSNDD
Chain of VLA-4 (integrin α4β1) (P09055 21-798): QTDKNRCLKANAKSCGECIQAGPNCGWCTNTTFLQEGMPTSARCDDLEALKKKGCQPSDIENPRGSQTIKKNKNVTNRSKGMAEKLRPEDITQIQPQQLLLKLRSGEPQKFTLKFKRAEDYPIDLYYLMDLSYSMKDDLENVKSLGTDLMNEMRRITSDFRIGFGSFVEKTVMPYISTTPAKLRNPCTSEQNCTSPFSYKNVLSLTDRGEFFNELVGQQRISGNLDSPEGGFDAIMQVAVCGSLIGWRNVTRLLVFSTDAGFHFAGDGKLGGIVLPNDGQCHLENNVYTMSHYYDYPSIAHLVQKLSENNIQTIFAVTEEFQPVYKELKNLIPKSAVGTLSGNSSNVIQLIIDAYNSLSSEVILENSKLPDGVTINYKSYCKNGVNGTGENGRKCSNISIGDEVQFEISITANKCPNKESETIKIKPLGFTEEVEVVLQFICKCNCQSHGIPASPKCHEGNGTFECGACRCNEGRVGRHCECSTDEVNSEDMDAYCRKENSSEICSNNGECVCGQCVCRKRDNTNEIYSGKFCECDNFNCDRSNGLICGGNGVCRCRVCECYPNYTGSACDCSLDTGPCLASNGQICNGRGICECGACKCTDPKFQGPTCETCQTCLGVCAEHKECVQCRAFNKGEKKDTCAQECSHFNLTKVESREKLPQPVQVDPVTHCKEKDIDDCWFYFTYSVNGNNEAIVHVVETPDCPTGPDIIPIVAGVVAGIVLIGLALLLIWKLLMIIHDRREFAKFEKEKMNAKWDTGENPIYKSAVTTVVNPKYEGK

SMILES: Cc1ccccc1NC(=O)Nc1ccc(CC(=O)N[C@@H](CCCCNC(=O)/C=C/c2cccnc2)C(=O)N[C@@H](CCCC(=O)O)C(=O)NC2(C(=O)NCCOCCOCCOCCOCCC(=O)N[C@@H](CCCCNC(=O)CN3CCN(CC(=O)O)CCN(CC(=O)O)CCN(CC(=O)O)CC3)C(N)=O)CCCCC2)cc1 [^68Ga-DOTA-PEG4-LLP2A, metal not drawn] ({NH(2-Me-phenyl)-CO}-[X1]K(Acryloyl(3-(3-pyridyl),E))[Aad][Ac6c][PEG4]K(DOTA)-NH2; N-terminus and C-terminus assumed)
- fold higher affinity than the ^177Lu-labeled conjugate (VLA-4 (integrin α4β1)): 3 fold
- tissue uptake at 1 h ([1]; bone marrow): 3.2 ± 0.7 %ID/g
- tissue uptake at 1 h ([1]; kidneys): 3.7 ± 0.9 %ID/g
- tissue uptake at 1 h ([1]; liver): 1.9 ± 0.4 %ID/g
- tissue uptake at 1 h ([1]; spleen): 5.4 ± 1.7 %ID/g
- tissue uptake at 1 h ([1]; thymus): 4.6 ± 0.5 %ID/g
- tissue uptake at 1 h ([1]; tumor): 9.1 ± 0.9 %ID/g
- tissue to tissue ratio at 1 h ([1]; tumor/blood): 5.8 ± 1.5
- tissue to tissue ratio at 1 h ([1]; tumor/muscle): 9.7 ± 1.5
- uptake in blocking study [2]: reduction of uptake

SMILES: Cc1ccccc1NC(=O)Nc1ccc(CC(=O)N[C@@H](CCCCNC(=O)/C=C/c2cccnc2)C(=O)N[C@@H](CCCC(=O)O)C(=O)NC2(C(=O)NCCOCCOCCOCCOCCC(=O)N[C@@H](CCCCNC(=O)CN3CCN(CC(=O)O)CCN(CC(=O)O)CCN(CC(=O)O)CC3)C(N)=O)CCCCC2)cc1 [^177Lu-DOTA-PEG4-LLP2A, metal not drawn] ({NH(2-Me-phenyl)-CO}-[X1]K(Acryloyl(3-(3-pyridyl),E))[Aad][Ac6c][PEG4]K(DOTA)-NH2; N-terminus and C-terminus assumed)
- Internalized agent (B16F10 cells; 30 min (maximum uptake)): 341 ± 110 fmol/mg
- Internalized agent (B16F10 cells; 2 h): 343 ± 53 fmol/mg
- Internalized agent (B16F10 cells; 4 h): 303 ± 41 fmol/mg
- time to internalization post addition (B16F10 cells; internalized rapidly): < 15 min
- tissue uptake at 4 h ([3]; bone (likely bone marrow)): 10.1 ± 3.5 %ID/g
- tissue uptake at 24 h ([3]; bone): 4.1 ± 0.4 %ID/g
- tissue uptake at 48 h ([3]; bone): 2.7 ± 0.6 %ID/g
- tissue uptake at 72 h ([3]; bone): 2.2 ± 0.5 %ID/g
- tissue uptake at 96 h ([3]; bone): 1.6 ± 0.6 %ID/g
- tissue uptake at 24 h ([3]; kidney): 2.4 ± 0.3 %ID/g
- tissue uptake at 4 h ([3]; kidneys): 6.5 ± 1.5 %ID/g
- tissue uptake at 4 h ([3]; liver): 2.8 ± 0.4 %ID/g
- tissue uptake at 24 h ([3]; liver): 1 ± 0.1 %ID/g
- tissue uptake at 4 h ([3]; lungs): 5.9 ± 0.8 %ID/g
- tissue uptake at 4 h ([3]; spleen): 27.1 ± 3.1 %ID/g
- tissue uptake at 24 h ([3]; spleen): 10.1 ± 4.1 %ID/g
- tissue uptake at 48 h ([3]; spleen): 7.4 ± 1.4 %ID/g
- tissue uptake at 72 h ([3]; spleen): 4.7 ± 1.5 %ID/g
- tissue uptake at 96 h ([3]; spleen): 3.7 ± 1.1 %ID/g
- tissue uptake at 4 h ([3]; thymus): 9.7 ± 1.7 %ID/g
- tissue uptake at 24 h ([3]; thymus): 5.6 ± 0.9 %ID/g
- tissue uptake at 48 h ([3]; thymus): 4.1 ± 0.2 %ID/g
- tissue uptake at 72 h ([3]; thymus): 2.7 ± 0.5 %ID/g
- tissue uptake at 96 h ([3]; thymus): 1.7 ± 0.2 %ID/g
- tissue uptake at 4 h ([3]; tumor): 31.5 ± 7.8 %ID/g
- tissue uptake at 24 h ([3]; tumor): 5.4 ± 1.5 %ID/g
- tissue uptake at 48 h ([3]; tumor): 1.7 ± 0.4 %ID/g
- tissue uptake at 72 h ([3]; tumor): 0.9 ± 0.4 %ID/g
- tissue uptake at 96 h ([3]; tumor): 0.4 ± 0.07 %ID/g
- tissue to tissue ratio at 4 h ([3]; tumor/blood): 36 ± 10
- tissue to tissue ratio at 24 h ([3]; tumor/blood): 186 ± 26
- tissue to tissue ratio at 48 h ([3]; tumor/blood): 61 ± 13
- tissue to tissue ratio at 72 h ([3]; tumor/blood): 35 ± 37
- tissue to tissue ratio at 96 h ([3]; tumor/blood): 25 ± 16
- tissue to tissue ratio at 4 h ([3]; tumor/muscle): 21 ± 7
- tissue to tissue ratio at 24 h ([3]; tumor/muscle): 18 ± 3
- tissue to tissue ratio at 48 h ([3]; tumor/muscle): 9 ± 1
- tissue to tissue ratio at 72 h ([3]; tumor/muscle): 6 ± 3
- tissue to tissue ratio at 96 h ([3]; tumor/muscle): 3 ± 0.4
- tumor uptake ([4]; 3.6 MBq, 90 ng, n = 5, mean ± SD): 31.3 ± 7.8 % ID/g
- uptake in the muscle, heart, and blood ([4]; n = 5): minimal uptake
